By Ki is commonly meant the dissociation constant of the complex between target and ligand, obtained from inhibition or displacement. A high value points to weaker binding. As a reminder, the inhibition is the percentage by which the read-out fell short of the control. Broadly, the IC50 is the concentration needed to halve the response being measured.

Activity calls are given as the source filed them. No cut-off for these calls is given here.

The values below come from ChEMBL document CHEMBL3797149, “1-Sulfonyl-6-Piperazinyl-7-Azaindoles as potent and pseudo-selective 5-HT6 receptor antagonists” (Bioorg Med Chem Lett, 2016).

Series [1] has as its target T1, 5-hydroxytryptamine receptor 6 (Homo sapiens, UniProt P50406). In words: Displacement of [3H]LSD from human 5HT6 receptor in HEK293 cell membrane incubated for 1 hr by scintillation counting method. Type of series: cell membranes. The method, boiled down:
(§1)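 Competition binding: [3H]-LSD displacement for 5-HT6 and [3H]-NMSP displacement for D2. Eight compound concentrations, 5 × 10^-6 to 5 × 10^-13 M, each tested in triplicate. Affinity is reported as Ki.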

Series [2] concerns the target T2, D(2) dopamine receptor (Homo sapiens, UniProt P14416). As to the kind of experiment: Displacement of [3H]NMSP from human dopamine D2S receptor expressed in CHO cell membrane incubated for 1 hr by scintillation counting method. The format is cell membranes. The method, boiled down:
as §1
For orientation: Loss of bound radioactivity is the signal in a displacement assay; it reports binding, not function.

The test system of another series is CHO. In words: Selectivity ratio of Ki for human dopamine D2S receptor expressed in CHO cell membrane to Ki for human 5HT6 receptor in HEK293 cell membrane. Type of series: cell-based. The method, boiled down:
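Ki values come from in-house competition binding: [3H]-LSD displacement at 5-HT6 and [3H]-NMSP displacement at D2. Compounds were tested at eight concentrations from 5×10^-6 to 5×10^-13 M in triplicate. The ratio is D2 Ki divided by 5-HT6 Ki.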

A short description of series [3]: Kinetic solubility in sorensen buffer at pH 7.4 incubated for 1 hr by UV-Visible spectrophotometry. The conditions noted are these: read-out: Kinetic_solubility. Type of series: physicochemical.
Series [4] concerns Mus musculus. As to the kind of experiment: Procognitive effect in CD1 mouse assessed as reversal of scopolamine-induced amnesia by measuring time spent in open arm in acquisition phase at 0.3 to 10 mg/kg, sc pretreated for 10 mins followed by scopolamine injection measured after 30 mins by elevated […] maze test. The format is functional, organism-based. Put shortly: (§2)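 Elevated plus maze in mice. Test article is given subcutaneously, then scopolamine 10 min later. In the acquisition phase (T1), open-arm time % ([open/(open+enclosed)]×100) and transfer latency to the enclosed arm are recorded. Retention phase (T2) follows 24 h later. n = 13–15 per group; data shown as mean ± SEM and median.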

Series [5] deals with Mus musculus. As to the kind of experiment: Procognitive effect in CD1 mouse assessed as reversal of scopolamine-induced amnesia by measuring time spent in open arm in retention phase at 0.3 to 10 mg/kg, sc pretreated for 10 mins followed by scopolamine injection measured after 24 hrs by elevated […] maze test. Type of series: functional, organism-based. The method, boiled down:
as §2

The target in series [6] is 5-hydroxytryptamine receptor 1B (Rattus norvegicus) (UniProt P28564). In words: Displacement of [125I]CYP from 5HT1B receptor in rat cerebral cortex at 1 uM incubated for 120 mins by scintillation counting method relative to control. Type of series: tissue-based. The method, boiled down:
(§3)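 Tested at a single concentration in a contract panel of 106 neurotransmitter receptors, transporters and ion channels. Read-out is percent radioligand displacement.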

Series [7] has as its target T1, 5-hydroxytryptamine receptor 6. As to the kind of experiment: Displacement of [3H]LSD from human recombinant 5HT6 receptor expressed in CHO cells at 1 uM incubated for 120 mins by scintillation counting method relative to control. The format is cell-based. The method, boiled down:
(§4)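 Single-point screen at 1 µM (final) within a 106-target panel of neurotransmitter receptors, transporters and ion channels. Read-out is % radioligand displacement.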

For the next series, the target named is Cytochrome P450 3A4 (Homo sapiens, UniProt P08684). In words: Inhibition of human recombinant CYP3A4 using 7-benzyloxy-trifluoromethylcoumarin as substrate incubated for 30 mins by fluorescence analysis in presence of NADPH. Type of series: ADME.
Series [8] addresses D(3) dopamine receptor (Homo sapiens) (UniProt P35462). As to the kind of experiment: Displacement of [3H]methyl-spiperone from human recombinant dopamine D3 receptor expressed in CHO cells at 1 uM incubated for 60 mins by scintillation counting method relative to control. Type of series: cell-based. Put shortly:
as §3

Series [9] is described as follows: Passive permeability of compound after 4 hrs by sink-PAMPA assay. As to conditions: read-out: permeability. The format is ADME.
The target of the next series is Cytochrome P450 2D6 (Homo sapiens, UniProt P10635). As to the kind of experiment: Inhibition of human recombinant CYP2D6 using AMMC as substrate incubated for 45 mins by fluorescence analysis in presence of NADPH. Type of series: ADME.
The target in series [10] is T2, D(2) dopamine receptor. In words: Displacement of [3H]methyl-spiperone from human recombinant dopamine D2S receptor expressed in HEK293 cells at 1 uM incubated for 60 mins by scintillation counting method relative to control. Type of series: cell-based. The method, boiled down:
as §4

T1 sequence (P50406 whole entry): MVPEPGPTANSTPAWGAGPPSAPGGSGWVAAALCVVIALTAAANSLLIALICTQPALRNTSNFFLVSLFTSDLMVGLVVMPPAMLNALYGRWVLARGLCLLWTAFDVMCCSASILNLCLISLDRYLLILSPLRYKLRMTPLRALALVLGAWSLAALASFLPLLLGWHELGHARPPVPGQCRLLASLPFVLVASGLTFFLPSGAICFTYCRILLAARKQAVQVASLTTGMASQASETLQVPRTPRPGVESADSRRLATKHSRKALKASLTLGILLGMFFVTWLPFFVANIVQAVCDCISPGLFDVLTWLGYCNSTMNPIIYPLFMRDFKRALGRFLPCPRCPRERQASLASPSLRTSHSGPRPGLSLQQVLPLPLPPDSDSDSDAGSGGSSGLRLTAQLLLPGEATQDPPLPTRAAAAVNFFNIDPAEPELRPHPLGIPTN
T2 sequence (P14416 whole entry): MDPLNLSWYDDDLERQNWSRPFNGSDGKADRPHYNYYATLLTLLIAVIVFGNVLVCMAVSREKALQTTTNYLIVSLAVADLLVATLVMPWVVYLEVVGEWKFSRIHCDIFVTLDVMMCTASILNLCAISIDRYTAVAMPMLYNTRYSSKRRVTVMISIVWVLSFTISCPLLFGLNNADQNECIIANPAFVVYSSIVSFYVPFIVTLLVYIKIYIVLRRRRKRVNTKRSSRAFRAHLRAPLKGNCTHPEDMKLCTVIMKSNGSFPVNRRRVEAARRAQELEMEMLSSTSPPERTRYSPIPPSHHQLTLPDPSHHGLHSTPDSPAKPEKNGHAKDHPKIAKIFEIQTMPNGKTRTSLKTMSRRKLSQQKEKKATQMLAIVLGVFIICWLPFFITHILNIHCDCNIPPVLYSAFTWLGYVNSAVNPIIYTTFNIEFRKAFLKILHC
5-hydroxytryptamine receptor 1B (Rattus norvegicus), sequence (P28564 whole entry): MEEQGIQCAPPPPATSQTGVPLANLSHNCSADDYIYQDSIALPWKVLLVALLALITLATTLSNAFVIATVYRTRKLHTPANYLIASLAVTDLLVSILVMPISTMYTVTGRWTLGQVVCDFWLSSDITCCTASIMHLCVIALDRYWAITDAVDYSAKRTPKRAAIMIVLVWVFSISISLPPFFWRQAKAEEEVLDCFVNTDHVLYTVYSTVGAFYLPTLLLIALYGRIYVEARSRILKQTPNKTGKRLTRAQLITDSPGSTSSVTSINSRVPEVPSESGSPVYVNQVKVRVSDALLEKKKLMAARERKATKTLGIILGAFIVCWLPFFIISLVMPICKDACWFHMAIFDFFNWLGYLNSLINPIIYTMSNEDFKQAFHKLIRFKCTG
Cytochrome P450 3A4, sequence (P08684 whole entry): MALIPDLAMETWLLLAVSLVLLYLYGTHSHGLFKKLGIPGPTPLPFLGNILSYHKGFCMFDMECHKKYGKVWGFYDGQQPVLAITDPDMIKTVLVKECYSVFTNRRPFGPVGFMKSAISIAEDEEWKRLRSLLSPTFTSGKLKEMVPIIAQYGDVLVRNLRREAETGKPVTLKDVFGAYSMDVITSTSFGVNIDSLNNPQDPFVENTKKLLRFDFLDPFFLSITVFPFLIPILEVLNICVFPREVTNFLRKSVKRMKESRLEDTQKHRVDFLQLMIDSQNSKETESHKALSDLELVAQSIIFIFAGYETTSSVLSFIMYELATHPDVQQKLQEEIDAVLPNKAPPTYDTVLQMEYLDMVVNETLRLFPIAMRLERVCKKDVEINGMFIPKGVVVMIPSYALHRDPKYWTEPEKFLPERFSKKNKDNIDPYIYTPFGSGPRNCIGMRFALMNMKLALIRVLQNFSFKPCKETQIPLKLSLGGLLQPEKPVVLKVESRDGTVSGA
Cytochrome P450 2D6, sequence (P10635 whole entry): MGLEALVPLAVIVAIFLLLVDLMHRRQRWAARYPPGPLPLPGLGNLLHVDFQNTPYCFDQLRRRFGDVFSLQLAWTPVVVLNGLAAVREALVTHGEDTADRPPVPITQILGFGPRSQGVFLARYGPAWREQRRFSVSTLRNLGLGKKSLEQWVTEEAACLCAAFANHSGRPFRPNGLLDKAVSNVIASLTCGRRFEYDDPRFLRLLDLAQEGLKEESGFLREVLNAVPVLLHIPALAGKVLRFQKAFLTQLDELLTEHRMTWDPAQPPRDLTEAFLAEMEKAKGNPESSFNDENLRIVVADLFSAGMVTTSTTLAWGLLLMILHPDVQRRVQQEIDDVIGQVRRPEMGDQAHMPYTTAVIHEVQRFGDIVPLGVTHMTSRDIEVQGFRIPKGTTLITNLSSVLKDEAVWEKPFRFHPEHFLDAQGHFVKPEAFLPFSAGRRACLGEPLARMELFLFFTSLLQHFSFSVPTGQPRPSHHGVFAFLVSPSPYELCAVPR
D(3) dopamine receptor (Homo sapiens), sequence (P35462 whole entry): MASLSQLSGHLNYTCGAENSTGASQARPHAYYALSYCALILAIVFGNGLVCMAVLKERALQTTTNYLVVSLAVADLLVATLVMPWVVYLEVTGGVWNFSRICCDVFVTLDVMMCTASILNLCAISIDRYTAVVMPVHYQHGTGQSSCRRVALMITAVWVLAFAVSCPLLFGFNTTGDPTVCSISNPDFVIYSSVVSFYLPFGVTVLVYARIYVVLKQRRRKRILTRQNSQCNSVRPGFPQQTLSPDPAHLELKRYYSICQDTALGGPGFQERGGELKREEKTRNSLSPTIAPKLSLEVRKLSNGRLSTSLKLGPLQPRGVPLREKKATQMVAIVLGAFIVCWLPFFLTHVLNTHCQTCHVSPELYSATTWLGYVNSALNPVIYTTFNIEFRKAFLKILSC

Regarding `CN1CCN(c2cc(-c3ccc(C(F)(F)F)cc3)c3ccn(S(=O)(=O)C4CCCCC4)c3n2)CC1`, the values for the Ki (in series [1]; on D(2) dopamine receptor [2]) were 15 nM and > 2000 nM, respectively. Also, the Ratio Ki with CHO was > 133.

For the molecule `CC(C)CS(=O)(=O)n1ccc2c(-c3ccc4[nH]ccc4c3)cc(N3CCN(C)CC3)nc21`, the Ki in series [1] came out at 5 nM; on D(2) dopamine receptor [2], 382 nM. Further, the Ratio Ki with CHO stood at 76.

Take `CC(C)CS(=O)(=O)n1ccc2c(-c3ccc(C#N)cc3)cc(N3CCN(C)CC3)nc21`: the Ki in series [1] was found to be 7 nM; on D(2) dopamine receptor [2], 205 nM. The Ratio Ki in the series on CHO was 29.

Take `CC(C)CS(=O)(=O)n1ccc2c(-c3ccc(C(F)(F)F)cc3)cc(N3CCN(C)CC3)nc21.O=C(O)CC(O)(CC(=O)O)C(=O)O`: the solubility kinetic at 1 h in [3] was found to be 14 µg/mL.

As to `CCc1ccc(-c2cc(N3CCN(C)CC3)nc3c2ccn3S(=O)(=O)CC(C)C)cc1`, the Ki worked out at 11 nM in [1] and 614 nM at D(2) dopamine receptor [2]. Besides, the Ratio Ki in the series with CHO was 56.

In the case of `CC(C)CS(=O)(=O)n1ccc2c(-c3ccc(C(F)(F)F)cc3)cc(N3CCN(C)CC3)nc21.Cl`, in [3], the solubility kinetic at 1 h was 14 µg/mL.

On to `Cc1noc(C)c1-c1cc(N2CCN(C)CC2)nc2c1ccn2S(=O)(=O)CC(C)C`, for which the Ki is 129 nM in series [1] and > 2000 nM on D(2) dopamine receptor [2]. Also, the Ratio Ki in the series with CHO is > 15.

`CC(C)CS(=O)(=O)n1ccc2c(-c3cnn(C)c3)cc(N3CCN(C)CC3)nc21`: the Ki in [1] is 87 nM; at D(2) dopamine receptor [2] it was > 2000 nM. Further, the Ratio Ki in the series on CHO was > 23.

With `CC(C)CS(=O)(=O)n1ccc2c(-c3ccccc3)cc(N3CCN(C)CC3)nc21`, the Ki in series [1] was 16 nM; on D(2) dopamine receptor [2], 547 nM. In addition, the Ratio Ki in the series with CHO came to 35.

Consider `CC(C)CS(=O)(=O)n1ccc2c(-c3cccc(C(F)(F)F)c3)cc(N3CCN(C)CC3)nc21`, for which the Ki came to 48 nM in [1] and 630 nM at D(2) dopamine receptor [2]. In addition, the Ratio Ki in the series on CHO was 13.

As for `COCCS(=O)(=O)n1ccc2c(-c3ccc(C(F)(F)F)cc3)cc(N3CCN(C)CC3)nc21`, the Ki in series [1] stood at 8 nM; on D(2) dopamine receptor [2], 52 nM. Besides, the Ratio Ki in the series with CHO is 6.

With `Cc1cc(-c2cc(N3CCN(C)CC3)nc3c2ccn3S(=O)(=O)CC(C)C)c(C)s1`, the figures for the Ki (in [1]; at D(2) dopamine receptor [2]) were 12 nM and 640 nM, respectively. Further, the Ratio Ki with CHO is 53.

Turning to `CC(C)CS(=O)(=O)n1ccc2c(-c3ccc(C(F)(F)F)cc3)cc(N3CCN(C)CC3)nc21.O=C(O)C(O)C(O)C(=O)O`, in series [3], the solubility kinetic at 1 h was 11 µg/mL.

For `CC(C)CS(=O)(=O)n1ccc2c(-c3ccc(C(F)(F)F)cc3)cc(N3CCN(C)CC3)nc21.O=C(O)/C=C/C(=O)O`, in series [3], the solubility kinetic at 1 h came out at 20 µg/mL.

Take `CN1CCN(c2cc(-c3ccc(C(F)(F)F)cc3)c3ccn(S(=O)(=O)C4CCOCC4)c3n2)CC1`: the Ki in series [1] was 7 nM; at D(2) dopamine receptor [2], > 2000 nM. For the same molecule, the Ratio Ki with CHO was > 285.

Consider `CC(C)CS(=O)(=O)n1ccc2c(-c3ccc(C(=O)N(C)C)cc3)cc(N3CCN(C)CC3)nc21`, for which the Ki (in series [1]; on D(2) dopamine receptor [2]) was > 2000 nM each time.

In the case of `CC(C)CS(=O)(=O)n1ccc2c(-c3ccccc3C(F)(F)F)cc(N3CCN(C)CC3)nc21`, the Ki in series [1] was found to be 24 nM; on D(2) dopamine receptor [2], 113 nM. Further, the Ratio Ki with CHO was found to be 5.

`CC(C)CS(=O)(=O)n1ccc2c(-c3ccc(C(F)(F)F)cc3)cc(N3CCN(C)CC3)nc21`: the outcome in the series on Mus musculus [4] and in the series on Mus musculus [5] was Active. The Ratio Ki in the series on CHO came to 80.

For `CC(C)CS(=O)(=O)n1ccc2c(-c3ccc(OCc4ccccc4)cc3)cc(N3CCN(C)CC3)nc21`, the Ki in series [1] was determined as 290 nM; on D(2) dopamine receptor [2], 86 nM. Further, in the series on CHO, the Ratio Ki stood at 0.3.

For the molecule `CC(C)CS(=O)(=O)n1ccc2c(-c3ccc(O)cc3)cc(N3CCN(C)CC3)nc21`, the Ki was determined as 22 nM in [1] and 108 nM at D(2) dopamine receptor [2]. Further, the Ratio Ki in the series on CHO is 5.

On to `CC(C)S(=O)(=O)n1ccc2c(-c3ccc(C(F)(F)F)cc3)cc(N3CCN(C)CC3)nc21`, for which the figures for the Ki (in series [1]; at D(2) dopamine receptor [2]) were 6 nM and 25 nM, respectively. The Ratio Ki with CHO was found to be 4.

As to `CN1CCN(c2cc(-c3ccc(C(F)(F)F)cc3)c3ccn(S(C)(=O)=O)c3n2)CC1`, the Ki in series [1] came out at 54 nM; at D(2) dopamine receptor [2], 1230 nM. In addition, the Ratio Ki with CHO turned out to be 22.

For `CC(C)CS(=O)(=O)n1ccc2c(-c3ccc(=O)[nH]c3)cc(N3CCN(C)CC3)nc21`, the Ki is 231 nM in [1] and > 2000 nM on D(2) dopamine receptor [2]. Also, the Ratio Ki with CHO is > 8.

As to `CC(C)CS(=O)(=O)n1ccc2c(-c3ccc(C(F)(F)F)cc3)cc(N3CCN(C)CC3)nc21.O=S(=O)(O)O`, in [3], the solubility kinetic at 1 h is 10 µg/mL.

As for `COc1ccc(-c2cc(N3CCN(C)CC3)nc3c2ccn3S(=O)(=O)CC(C)C)cc1`, the Ki was found to be 2 nM in series [1] and 22 nM at D(2) dopamine receptor [2]. For the same molecule, the Ratio Ki in the series on CHO turned out to be 9.

With `CC(C)CS(=O)(=O)n1ccc2c(-c3ccc(C(F)(F)F)cc3)cc(N3CCNCC3)nc21`, the Ki is 3 nM in series [1] and 1700 nM at D(2) dopamine receptor [2]. For the same molecule, the inhibition worked out at 72% in series [6], 100% in [7], 94% in series [8] and 60% at D(2) dopamine receptor [10]. Moreover, the IC50 is < 1100 nM at Cytochrome P450 3A4 and > 10000 nM on Cytochrome P450 2D6. In addition, the Papp at 4 h in series [9] was determined as 92 ×10⁻⁶ cm/s.

For the molecule `CC(C)CS(=O)(=O)n1ccc2c(-c3cccnc3)cc(N3CCN(C)CC3)nc21`, the Ki in [1] is 36 nM; at D(2) dopamine receptor [2], > 2000 nM. The Ratio Ki in the series on CHO is > 55.

On to `Br.CC(C)CS(=O)(=O)n1ccc2c(-c3ccc(C(F)(F)F)cc3)cc(N3CCN(C)CC3)nc21`, for which the solubility kinetic at 1 h in series [3] worked out at 65 µg/mL.
